Experimental data reported in ChEMBL document CHEMBL4610095, “chiro-Inositol Derivatives from Chisocheton paniculatus Showing Inhibition of Nitric Oxide Production” (J Nat Prod, 2020).

What was measured:
[1] = Cytotoxicity against mouse RAW264.7 cells assessed as cell viability at 100 ug/ml by MTT assay; format: cell-based; conditions: read-out: Activity
In short: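 Compounds tested at 100 μg/mL on RAW 264.7 cells seeded at 2×10^5 cells/well. Cells were co-stimulated with LPS (1 μg/mL) for 24 h at 37 °C. Viability of the remaining cells after supernatant removal was measured by MTT colorimetric assay.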

RAW264.7 = experiment: Antiinflammatory activity in mouse RAW264.7 cells assessed as reduction in LPS-induced NO production incubated for 24 hrs by Griess reagent based assay; format: functional, cell-based; conditions: RAW264.7, 24 h
In short: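 RAW 264.7 cells seeded at 2×10^5 cells/well and held 24 h at 37 °C, 5% CO2. Cells treated with or without compounds at various concentrations plus LPS (1 μg/mL) for 24 h. Nitrite in cell-free supernatant read by Griess reaction (sulfanilamide/phosphoric acid, N-1-naphthylethylenediamine) at 540 nm against a NaNO2 standard curve. L-NMMA served as positive control. IC50 reported.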

Row | Structure (SMILES) | viability at 100 ug/ml [1] | IC50 (RAW264.7)
1 | C/C=C(\C)C(=O)O[C@@H]1[C@H](O)[C@@H](OC(=O)C(C)CC)[C@@H](O)[C@H](OC(=O)/C(=C/C)CO)[C@H]1OC(=O)/C(=C/C)CO (some centres not stated) | > 85% | 20.3 µM
2 | C/C=C(\C)C(=O)O[C@@H]1[C@H](O)[C@@H](OC(=O)C(C)CC)[C@@H](OC(=O)/C(=C/C)CO)[C@H](O)[C@H]1OC(=O)/C(=C/C)CO (some centres not stated) | > 85% | 7.1 µM
3 | C/C=C(\CO)C(=O)O[C@H]1[C@H](OC(=O)C(C)CC)[C@H](O)[C@@H](OC(=O)C(C)CC)[C@@H](O)[C@@H]1OC(=O)/C(=C/C)CO (some centres not stated) | > 85% | 62.9 µM
4 | C/C=C(\CO)C(=O)O[C@@H]1[C@@H](O)[C@H](OC(=O)/C(=C/C)CO)[C@H](OC(=O)C(C)CC)[C@@H](O)[C@H]1OC(=O)C(C)CC (some centres not stated) | > 85% | 95.6 µM
5 | C/C=C(\C)C(=O)O[C@@H]1[C@@H](O)[C@@H](OC(=O)C(C)CC)[C@H](OC(=O)/C(=C/C)CO)[C@@H](OC(=O)/C(=C/C)CO)[C@@H]1O (some centres not stated) | > 85% | 124 µM
6 | C/C=C(\C)C(=O)O[C@@H]1[C@H](O)[C@@H](O)[C@@H](OC(=O)/C(C)=C/C)[C@H](OC(=O)/C(=C/C)CO)[C@H]1OC(=O)/C(=C/C)CO | > 85% | 56.7 µM
